EP2 mod: modulators of human EP2 prostaglandin E2 receptor; P43116; EP2-expressing cells, cAMP HTRF FRET, PGE2 co-stimulation; induction, % at 25 µM; hit rate 0.83% among 260,000;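 active = compounds whose cAMP rise, as percent of the full-agonist control response, exceeds 60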;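 note: rat C6 glioma line stably carrying human EP2 under a CMV promoter; the protocol text gives 20 µM as final concentration; 100% = response of wells given 1 µM PGE2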
GPR7 antagonist: antagonists of human GPR7 (neuropeptides B/W receptor 1); inhibition, % at 4.4 µM; P48145; hit rate 1.1% among 290,000; GPR7-expressing cells, fluorescence antagonist assay; AID 1861; in the data active = inhibition above about 16%, passing the limit was not always enough;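 note: cells stimulated with the agonist NPW; 0% = agonist with vehicle and 100% = vehicle without agonist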
Target sequence (P48145 whole entry, looked up): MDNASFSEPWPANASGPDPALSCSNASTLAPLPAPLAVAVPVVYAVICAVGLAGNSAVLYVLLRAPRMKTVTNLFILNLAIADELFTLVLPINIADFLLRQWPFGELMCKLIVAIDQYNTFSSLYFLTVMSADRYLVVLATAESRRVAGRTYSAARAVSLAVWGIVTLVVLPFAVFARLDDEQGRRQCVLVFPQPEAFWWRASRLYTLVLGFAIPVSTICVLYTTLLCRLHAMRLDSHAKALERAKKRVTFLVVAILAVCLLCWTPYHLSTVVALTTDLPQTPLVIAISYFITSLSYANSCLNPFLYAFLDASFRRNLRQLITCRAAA
OX1R antag-1: blocks the human orexin 1 receptor; CHO/OX1R cells, Fluo-8 calcium fluorescence, orexin A; inhibition, % at 5 µM; hit rate 0.43% among 330,000; AID 434989;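 active = inhibition above its plate's threshold, mean inhibition of all tested compounds on the plate plus 3 SD, cut at about 37% in these data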;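 note: 0% = orexin A challenge wells and 100% = SB-334867-A antagonist wells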
PGE2 EP2 inh: blocks the human prostaglandin E2 receptor EP2; inhibition, % at 25 µM; AID 1422; C6 glioma cells expressing human EP2, cAMP TR-FRET; cells stimulated with saturating PGE2; hit rate 0.52% among 260,000;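 active = percent inhibition above 40 after rounding to a whole number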;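 note: rat C6 glioma host cells with rolipram phosphodiesterase inhibitor present; the protocol text gives 20 µM as final concentration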
CHO parental Ca: signal in parental CHO cells, OX1R antagonist counter-screen; parental CHO-K1, ATP-induced calcium, Fluo-8 fluorescence; inhibition, % at 5.6 µM; hit rate 0.63% among 330,000; AID 463079;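 active = inhibition above that plate's mean sample inhibition plus 3 SD, cut at about 26% in these data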;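 note: 0% = ATP-challenged DMSO wells and 100% = DMSO wells without ATP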
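Material – parental CHO cells · Reagent – ATP stimulus · Compound – single nominal dose of 5.6 µM per compound · Detection – Fluo-8 fluorescence · Read-out basis – percent inhibition of calcium signal · Controls – ATP-challenged DMSO wells low, unchallenged DMSO wells high · Repeats – no replicates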
OX1R antag-2: OX1R (human) antagonism | O43613 | inhibition, % at 6.6 µM | OX1R-expressing cells, FRET antagonist read-out | hit rate 1.8% among 330,000; in the data active = inhibition mostly above about 38%, no sharp cut-off; inactive = mostly below about 40%;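 note: 0% = agonist challenge alone and 100% = reference antagonist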
GPR7 antag conf: human GPR7 antagonism, confirmation assay. GPR7-expressing cells, calcium fluorescence antagonist mode. shares compounds with GPR7 antagonist. inhibition, % at 4.4 µM. hit rate 52% among 2,400; in the data active = inhibition above about 24%;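 note: stimulated with the GPR7 agonist NPW; 0% = agonist plus vehicle and 100% = vehicle alone without agonist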
MCHR1 antag: antagonizes human MCHR1, a GPR7 antagonist counter-screen; shares compounds with GPR7 antagonist; MCHR1-expressing cells, fluorescence antagonist assay; inhibition, % at 4.4 µM; hit rate 62% among 2,400; in the data active = inhibition above about 22%;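 note: 0% = vehicle with agonist and 100% = vehicle without agonist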
Active calls of the source: *; . = no result given. Sampled rows, rich in hits. Any-hit rate of the full collection: about 3.7%.

SMILES	EP2 mod	GPR7 antagonist	OX1R antag-1	PGE2 EP2 inh	CHO parental Ca	OX1R antag-2	GPR7 antag conf	MCHR1 antag
Clc1cccc(CN2CCN(c3nc4nonc4nc3NC3CC3)CC2)c1	-24	27*	-27	10	-5	13	9	5
c1ccc2sc(SN3CCOCC3)nc2c1	-9	11	-4	11	5	0	.	.
COc1ccc(-c2cc(C3CCN(c4cc(Cl)nc(N)n4)CC3)[nH]n2)cc1	-51	7	-4	5	-1	10	.	.
CCc1ccc(-c2cc(C)no2)cc1S(=O)(=O)NCc1ccccc1OC	.	31*	15	.	7	36	7	31*
O=C(c1cc2ccccc2o1)N1CCN(C/C=C/c2ccccc2)CC1	.	29*	-13	.	-4	2	7	21*
CC(C(=O)Nc1ccc2c(c1)OCCO2)c1ccc([N+](=O)[O-])cc1 (stereo unspecified)	-74	47*	25	12	31*	3	70*	51*
O=C(CC(C(=O)N1CCc2ccccc21)n1ccnc1)NCC1CCCO1 (stereo unspecified)	24	24*	-11	5	0	25	4	4
C=C(C)C1CC=C(C)/C(=N/NC(=O)c2ccccc2[N+](=O)[O-])C1 (stereo unspecified)	-47	-9	-15	5	5	18	.	.
COc1ccc(-c2nn(-c3ccccc3)cc2/C=C/C(=O)OCC(=O)Nc2cccc(C#N)c2)cc1	-8	-8	-18	10	-12	8	.	.
O=C(Nc1cccc([N+](=O)[O-])c1)ONC1=NCCCCC1	-5	-14	-4	2	0	17	.	.
CN(C)S(=O)(=O)c1cc(NC(=O)COC(=O)Cc2ccc(Cl)cc2Cl)ccc1Cl	-31	-2	-19	9	-12	19	.	.
CC1(C)C[C@H](O)[C@]2(CO)[C@H](O)C[C@]3(C)C(=CCC4[C@@]5(C)CC[C@H](O)C(C)(C)C5CC[C@]43C)[C@@H]2C1 (stereo partly specified)	.	.	17	.	-6	24	.	.
COCCN(C(=O)CCC(=O)Nc1nccs1)C(C(=O)NC(C)(C)C)c1ccc(F)cc1 (stereo unspecified)	.	2	-27	.	-4	19	.	.
O=C(c1ccc(COc2ccccc2Br)cc1)N1CCCCC1	-33	25*	-17	13	21	15	36*	44*
O=C(NCCN1CCOCC1)c1csc2c1CCCC2	25	2	-11	5	-11	8	.	.
Cc1ccc(NC(=O)CSc2ncnc3ccccc23)cc1S(=O)(=O)N1CCCCC1	7	23*	-7	14	38	15	58*	63*
Cc1cc(NC(=O)CSc2nnc(-c3ccccc3)n2Cc2ccco2)no1	16	14	-35	2	-21	21	.	.
COc1cc(N2CCCC2)c(OC)cc1/C=C1/NC(=S)NC1=O	-23	32*	64*	6	32*	25	41*	36*
CN(C)c1ccc(CNc2nc3ccccc3s2)cc1	.	-13	-7	.	24	11	.	.
CCOc1ccc2nc3ccc4[nH]onc4c3c2c1	.	28*	43	8	-8	44*	48*	46*
CC(=O)c1nn(-c2ccccc2)cc1C(=O)c1cccc(Br)c1	9	-6	-11	4	-3	13	.	.
CC(C)(C)C(=O)N1CCN(c2ccnc3cc(Cl)ccc23)CC1	.	2	-21	.	-5	7	.	.
O=c1[nH]c(CN2CCCCC2)nc2c1C1(CCCCC1)Cc1ccccc1-2	52	-17	-12	4	1	14	.	.
O=C(Nc1ncccc1O)c1ccc(Oc2ccccc2)cc1	.	35*	-27	.	-3	7	9	16
COc1ccc(C(=O)c2c(C)c3ccccc3n2CC(O)CNC(C)C)cc1 (stereo unspecified)	-15	21*	-20	12	-14	5	12	18
SMILES	EP2 mod	GPR7 antagonist	OX1R antag-1	PGE2 EP2 inh	CHO parental Ca	OX1R antag-2	GPR7 antag conf	MCHR1 antag
CCC(C)(C(=O)NC1CCCCC1)N(Cc1ccco1)C(=O)Cc1cccs1 (stereo unspecified)	29	40*	-15	7	-19	20	50*	27*
CN(C)CCCNS(=O)(=O)c1ccc(NC2CCCCCC2)c([N+](=O)[O-])c1	.	23*	18	.	28	18	48*	51*
CSCCC(NC(=O)c1ccco1)C(=O)OC(C)C(=O)NC(=O)NC1CCCCC1 (stereo unspecified)	4	29*	1	8	-19	19	23	48*
COc1ccccc1/C=N/NC(=O)c1ccc(C)nc1	.	-6	-5	.	3	9	.	.
COc1ccc(OC)c(NS(=O)(=O)c2c(C(=O)N3CCCCCC3)c(C)n(C)c2C)c1	.	45*	-1	.	-26	19	28*	11
CC(=O)Oc1ccc2c(c1)Oc1cc(OC(C)=O)ccc1C21OC(=O)c2ccccc21	-15	105*	106*	17	101*	60*	103*	109*
O=C(Nc1ccccc1)N(Cc1ccc(Cl)cc1)CC(O)C(F)(F)F (stereo unspecified)	3	-14	-25	18	-28	0	.	.
COc1cccc(C(=O)/C=C/Nc2ccc(S(=O)(=O)Nc3ccc(C(C)=O)cc3)cc2)c1	-4	-4	18	11	4	18	.	.
CCCC(c1nnnn1Cc1ccc(F)cc1)N1CCN(CC)CC1 (stereo unspecified)	15	17	-17	5	-10	6	.	.
C=CCC[C@@H](Cc1ccc(F)cc1)C(=O)OC[C@H]1CCCN1C(=O)[C@@H](CC=C)CC(=O)N[C@H](CO)Cc1ccccc1	.	.	18	.	-16	10	.	.
CSc1ccc(NC(=O)NCCCN2CCC(Cc3ccccc3)CC2)cc1	.	29*	-17	.	2	-9	26*	33*
Cn1c(=O)c2c(nc(Cl)n2CCOc2ccccc2)n(C)c1=O	.	-10	2	.	3	7	.	.
COc1ccc(NC(=O)/C(C#N)=C/c2cc(C)n(-c3ccc(N4CCOCC4)c([N+](=O)[O-])c3)c2C)cc1	9	-3	-8	9	4	6	.	.
Cc1cc(NC2CCCCC2)nc(NCc2ccccc2)n1	10	24*	-6	10	36*	19	51*	81*
COc1ccc(-c2noc(CN3CCCCC3c3nccn3C)n2)cc1 (stereo unspecified)	-43	41*	-13	7	-23	11	35*	20
COc1ccc(OC)c(NC(=O)Nc2cnccn2)c1	.	-22	.	.	.	.	.	.
Cc1ccc(C)c(CN2CCC(CNC(=O)Nc3ccc(F)c(Cl)c3)CC2)c1	.	38*	-17	.	5	-10	40*	68*
O=c1ccc2cc(S(=O)(=O)Nc3ccc(Br)cc3)ccc2o1	.	24*	.	.	.	.	14	22*
COc1ccc(CNC(=O)c2ccc(Cl)c(NC3=NC4CS(=O)(=O)CC4S3)c2)cc1 (stereo unspecified)	.	-11	-7	.	-1	4	.	.

Screening results: PubChem BioAssay, several laboratories
